Laboratory results as given in ChEMBL document CHEMBL3797104, “Triazole tethered C5-curcuminoid-coumarin based molecular hybrids as novel antitubulin agents: Design, synthesis, biological investigation and docking studies” (Eur J Med Chem, 2016).

Experiments:
[1] = Cytotoxicity against human PC3 cells assessed as growth inhibition at 50 uM after 48 hrs by SRB assay; assay type: functional; conditions: PC-3, 48 h, read-out: GI
Method in brief: (§1)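 Single-concentration screen at 50 µM. Cells grew 24 h at 37 °C, then had 48 h exposure in complete medium.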

[2] = Cytotoxicity against human COLO205 cells assessed as growth inhibition at 50 uM after 48 hrs by SRB assay; assay type: functional; conditions: COLO 205, 48 h, read-out: GI; method in brief: as §1
[3] = Cytotoxicity against human THP1 cells after 48 hrs by SRB assay; assay type: functional, cell-based; conditions: THP-1, 48 h
Method in brief: (§2)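 SRB assay in 96-well plates. Cells were seeded and grown 24 h at 37 °C in a CO2 incubator, then given test material in complete medium for a further 48 h. Cells were fixed with cold 50% TCA for 1 h at 4 °C, stained 30 min with 0.4% SRB in 1% acetic acid, and washed with […]. IC50 was taken from multi-concentration testing, run only for hybrids giving >70% inhibition at 50 µM in at least one line.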

[4] = Cytotoxicity against human HCT116 cells assessed as growth inhibition at 50 uM after 48 hrs by SRB assay; assay type: functional; conditions: HCT-116, 48 h, read-out: GI; method in brief: as §1
[5] = Cytotoxicity against human COLO205 cells after 48 hrs by SRB assay; assay type: functional, cell-based; conditions: COLO 205, 48 h; method in brief: as §2
[6] = Cytotoxicity against human THP1 cells assessed as growth inhibition at 50 uM after 48 hrs by SRB assay; assay type: functional; conditions: THP-1, 48 h, read-out: GI; method in brief: as §1
[7] = Cytotoxicity against human HCT116 cells after 48 hrs by SRB assay; assay type: functional, cell-based; conditions: HCT-116, 48 h; method in brief: as §2
Tubulin = experiment: Inhibition of tubulin (unknown origin) polymerization measured after 1 hr by ELISA plate reader analysis; assay type: protein-complex assay, Homo sapiens
Method in brief: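 Kit-based turbidity assay using tubulin (10 mg in general tubulin buffer with GTP). Compounds were diluted from DMSO stocks, preincubated 2 min at 37 °C in general tubulin buffer, then tubulin diluted in polymerization buffer (general and glycerol tubulin buffers plus GTP) was added. Absorbance at 340 nm was read after 1 h at 37 °C.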

IC50 (Tubulin) | Compound | inhibition of growth at 50 µM [1] | inhibition of growth at 50 µM [2] | IC50 [3] | inhibition of growth at 50 µM [4] | IC50 [5] | inhibition of growth at 50 µM [6] | IC50 [7]
2.88 µM | COc1ccc(/C=C/C(=O)/C=C/c2ccc(OCc3cn(CCOc4cc(=O)oc5ccccc45)nn3)c(OC)c2)cc1OC | 19% | 80% | 2.34 µM | 82% | 6.78 µM | 90% | 4.71 µM
7.65 µM | COc1cc(/C=C/C(=O)/C=C/c2cccc3ccccc23)ccc1OCc1cn(CCOc2cc(=O)oc3ccccc23)nn1 | 20% | 85% | 4.48 µM | 83% | 9.95 µM | 89% | 6.54 µM
1.55 µM | COc1cc(/C=C/C(=O)/C=C/c2cc(OC)c(OC)c(OC)c2)ccc1OCc1cn(CCOc2cc(=O)oc3ccccc23)nn1 | 22% | 86% | 0.82 µM | 89% | 4.68 µM | 99% | 2.21 µM
